Data set [1] in a line: Retention time of the compound measured over 30 mins at flow rate of 1 mL/min by HPLC. Type of data set: physicochemical. To be noted: 0.5 h. In outline:
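Reversed-phase analytical HPLC or LC−MS on a SymmetryShield RP18 column (5 μm, 4.6 × 150 mm). Gradient 10−60% B over 30 min at 1 mL/min; A = 0.1% TFA in water, B = 0.1% TFA in acetonitrile.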

The subject of data set [2] is HEK293. In words: Selectivity ratio of IC50 for rat Nav1.2 expressed in HEK-293 cells to IC50 for human Nav1.7 expressed in HEK-293 cells. Type of data set: cell-based.
Data set [3] addresses Sodium channel protein type 9 subunit alpha (Homo sapiens, UniProt Q15858). Kind of data set: Inhibition of human Nav1.7 expressed in HEK-293 cells assessed as time for channel-mediated current inhibition at 2 nM by time-course experiment. The data set is classed as cell-based. To be noted: HEK293. Summed up:
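HEK-293 cells on poly-D-lysine-coated dishes in DMEM at 37 °C, 5% CO2; recorded 12−48 h after plating. Whole-cell voltage-clamp sodium currents under continuous perfusion with extracellular solution. Compounds applied via a gravity-driven superfusion pipette array with its outlet about 100 μm from the cell.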

The nature of data set [4]: Retention time of the compound measured over 15 mins at flow rate of 1 mL/min by HPLC.

The structures appear in SMILES notation.

Sequence of Sodium channel protein type 9 subunit alpha (Q15858 whole entry, looked up, the tested form may be a part): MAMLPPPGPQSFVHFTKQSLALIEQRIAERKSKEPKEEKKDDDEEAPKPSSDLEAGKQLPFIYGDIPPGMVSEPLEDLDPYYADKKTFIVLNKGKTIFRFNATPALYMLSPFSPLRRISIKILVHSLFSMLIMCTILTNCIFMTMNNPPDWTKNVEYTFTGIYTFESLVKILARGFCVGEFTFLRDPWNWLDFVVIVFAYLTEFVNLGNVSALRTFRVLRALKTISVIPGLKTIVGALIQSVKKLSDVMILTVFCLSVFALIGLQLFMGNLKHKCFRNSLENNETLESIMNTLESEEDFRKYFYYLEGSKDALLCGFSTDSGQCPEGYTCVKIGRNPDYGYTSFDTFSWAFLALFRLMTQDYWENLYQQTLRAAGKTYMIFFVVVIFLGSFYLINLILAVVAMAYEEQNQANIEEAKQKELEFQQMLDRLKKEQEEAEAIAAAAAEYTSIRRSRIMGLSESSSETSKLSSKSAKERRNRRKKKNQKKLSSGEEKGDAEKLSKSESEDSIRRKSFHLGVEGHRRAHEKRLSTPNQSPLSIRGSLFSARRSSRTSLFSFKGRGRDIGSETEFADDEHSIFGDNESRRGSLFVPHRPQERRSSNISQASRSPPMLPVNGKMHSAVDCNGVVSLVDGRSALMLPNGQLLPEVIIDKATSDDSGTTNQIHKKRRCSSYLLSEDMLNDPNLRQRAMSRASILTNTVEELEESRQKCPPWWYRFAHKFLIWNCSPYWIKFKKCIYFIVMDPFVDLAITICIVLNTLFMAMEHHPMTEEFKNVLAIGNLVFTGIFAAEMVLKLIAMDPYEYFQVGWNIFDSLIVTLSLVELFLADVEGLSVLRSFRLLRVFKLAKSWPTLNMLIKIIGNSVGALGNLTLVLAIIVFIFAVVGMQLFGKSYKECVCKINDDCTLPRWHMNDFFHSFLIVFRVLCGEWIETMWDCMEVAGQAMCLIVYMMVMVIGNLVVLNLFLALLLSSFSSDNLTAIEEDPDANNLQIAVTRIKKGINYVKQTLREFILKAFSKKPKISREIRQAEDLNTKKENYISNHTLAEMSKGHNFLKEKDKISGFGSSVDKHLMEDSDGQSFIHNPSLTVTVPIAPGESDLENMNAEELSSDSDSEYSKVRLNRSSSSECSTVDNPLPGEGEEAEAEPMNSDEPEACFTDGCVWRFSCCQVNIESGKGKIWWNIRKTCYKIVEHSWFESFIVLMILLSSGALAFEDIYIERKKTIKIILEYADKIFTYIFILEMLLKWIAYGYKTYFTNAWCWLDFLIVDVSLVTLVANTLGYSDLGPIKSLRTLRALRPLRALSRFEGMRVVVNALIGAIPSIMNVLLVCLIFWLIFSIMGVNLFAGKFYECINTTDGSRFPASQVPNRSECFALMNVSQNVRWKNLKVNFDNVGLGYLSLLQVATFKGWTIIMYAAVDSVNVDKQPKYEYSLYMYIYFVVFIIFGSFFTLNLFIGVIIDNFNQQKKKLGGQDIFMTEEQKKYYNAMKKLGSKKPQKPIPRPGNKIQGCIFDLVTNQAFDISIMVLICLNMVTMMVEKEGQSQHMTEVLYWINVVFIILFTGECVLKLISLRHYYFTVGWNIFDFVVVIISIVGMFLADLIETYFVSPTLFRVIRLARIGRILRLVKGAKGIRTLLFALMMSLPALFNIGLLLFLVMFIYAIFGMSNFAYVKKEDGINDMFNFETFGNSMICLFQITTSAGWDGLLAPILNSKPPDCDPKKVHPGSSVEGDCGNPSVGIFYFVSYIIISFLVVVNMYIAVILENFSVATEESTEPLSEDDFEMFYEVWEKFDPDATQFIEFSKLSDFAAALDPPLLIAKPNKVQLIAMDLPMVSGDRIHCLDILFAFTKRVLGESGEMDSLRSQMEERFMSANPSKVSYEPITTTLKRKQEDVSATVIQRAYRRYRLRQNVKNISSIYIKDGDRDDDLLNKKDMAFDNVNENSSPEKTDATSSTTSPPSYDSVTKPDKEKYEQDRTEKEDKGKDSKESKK

With `CSCC[C@@H]1NC(=O)CNC(=O)[C@H](CCC(=O)O)NC(=O)[C@@H]2CSSC[C@H](NC(=O)[C@@H](N)Cc3ccc(O)cc3)C(=O)N[C@@H](CCC(N)=O)C(=O)N[C@@H](CCCCN)C(=O)N[C@@H](Cc3c[nH]c4ccccc34)C(=O)N[C@@H](CCSC)C(=O)N[C@@H](Cc3c[nH]c4ccccc34)C(=O)N[C@@H]([C@@H](C)O)C(=O)N[C@H]3CSSC[C@H](NC(=O)[C@H](C(C)C)NC1=O)C(=O)N[C@@H](CCCNC(=N)N)C(=O)N[C@@H](CC(C)C)C(=O)N[C@@H](Cc1c[nH]c4ccccc14)C(=O)N[C@H](C(=O)N[C@@H](CCCCN)C(=O)N[C@@H](CCCCN)C(=O)N[C@@H](CCCCN)C(=O)N[C@@H](CC(C)C)C(=O)N[C@@H](Cc1c[nH]c4ccccc14)C(=O)O)CSSC[C@H](NC(=O)[C@H](CCCCN)NC(=O)[C@H](CCCNC(=N)N)NC(=O)[C@H](C)NC(=O)[C@H](CO)NC(=O)[C@H](CC(=O)O)NC3=O)C(=O)N2`, the values for the Retention_time in data set [1] and in data set [4] were 14.54 min and 9.29 min, respectively. The Ratio IC50 in data set [2] was 40. Further, the TIME in data set [3] was 0.0606 h.

For the origin of these results see ChEMBL document CHEMBL3351726 (J Med Chem, 2014).
